# Screening results: PubChem, The Scripps Research Institute Molecular Screening Center
# Most compounds without a hit are left out; they make up all but 3.3% or so of the library.
# SIAE primary: inhibitors of human sialic acid acetylesterase SIAE. 370,000 tested, 0.69% active. SIAE FP-Rh probe binding, fluorescence polarization. AID 1053197. Q9HAT2. inhibition, % at 9.66 µM;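 active = inhibition above a cutoff: mean of compounds within the control limits plus 3 SD of those, cut at about 17% in these data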;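 note: 0% = plate median of compound wells and 100% = probe without SIAE protein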
# TCR CD3 inh: inhibitors of human TCR-CD3 interaction; 360,000 tested, 0.37% active; AID 651800; inhibition, % at 9.4 µM; TAMRA-labeled TCR probe fluorescence, biochemical; in the data active = inhibition above about 19%;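 note: recombinant mutant TCR 2C K166C tagged with TAMRA read by polarization; 0% = receptor in buffer alone and 100% = receptor with positive control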
# PRMT1 FP inh: blocks human protein arginine methyltransferase 1; 370,000 tested, 1.3% active; Q99873; AID 652257; recombinant PRMT1, activity-based probe fluorescence polarization; inhibition, % at 2.79 µM;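 active = inhibition above about 21% made by adding two undisclosed values, limit read from the data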
# Target sequence (Q99873 whole entry, looked up): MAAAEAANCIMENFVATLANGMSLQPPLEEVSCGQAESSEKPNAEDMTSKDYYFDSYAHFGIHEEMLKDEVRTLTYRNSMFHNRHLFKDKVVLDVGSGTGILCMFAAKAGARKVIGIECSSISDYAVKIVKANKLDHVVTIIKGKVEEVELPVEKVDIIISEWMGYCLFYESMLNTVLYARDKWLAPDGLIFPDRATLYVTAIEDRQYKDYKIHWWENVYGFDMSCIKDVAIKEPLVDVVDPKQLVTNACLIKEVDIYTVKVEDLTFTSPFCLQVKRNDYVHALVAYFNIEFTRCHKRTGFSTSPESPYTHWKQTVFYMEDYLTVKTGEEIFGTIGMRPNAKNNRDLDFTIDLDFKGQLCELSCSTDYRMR
# rCAG binder: binds r(CAG) RNA repeats | inhibition, % at 3 µM | 370,000 tested, 1.3% active | r(CAG) RNA repeat, TO-PRO-1 dye displacement fluorescence | AID 651821;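 active = inhibition above the plate cutoff, the mean of all test compounds on that plate plus 3 SD, cut at about 35% in these data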;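 note: 0% = DMSO alone and 100% = 100 µM mitoxantrone as full dye displacement; higher means more dye released from RNA so lower well fluorescence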
# ABHD4 inh: ABHD4 (mouse) inhibition, primary FP screen | Q8VD66 | 370,000 tested, 0.54% active | AID 720543 | purified mABHD4, FP-Rh probe fluorescence polarization | inhibition, % at 8.92 µM;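 active = inhibition exceeding the mean over every tested compound plus 3 SD, cut at about 30% in these data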;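 note: 0% = plate median of compound wells and 100% = S159A mutant with DMSO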
#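 system = mouse ABHD4 enzyme, wild type | medium = HEPES pH 7.0, NaCl, Pluronic buffer | also added = FP-Rh probe | incubation = Enzyme–compound pre-incubation 45 min, then probe 60 min, both 25 °C | technique = fluorescence polarization, excitation 525 nm, emission 598 nm, BODIPY TMR filters | controls = S159A mutant high control, sample median low control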
# rCAG bind conf: r(CAG) RNA repeat binding, confirmation. shares compounds with rCAG binder. TO-PRO-1 dye displacement fluorescence. inhibition, % at 3 µM. 4,300 tested, 70% active;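 active = inhibition above a per-plate cutoff, the mean inhibition of sample wells plus 3 SD, cut at about 35% in these data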;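 note: loss of TO-PRO-1 fluorescence as compound displaces dye from 1x1 AA loop RNA; 0% = DMSO only wells and 100% = 100 µM mitoxantrone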
# dCAG dye counter: disrupts DNA CAG TO-PRO-1 complex, flagging rCAG hits. inhibition, % at 3 µM. AID 652068. 4,300 tested, 94% active. d(CAG) DNA oligo TO-PRO-1 dye displacement, fluorescence. shares compounds with rCAG binder;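 active = inhibition above its plate's cutoff, the mean test-well inhibition plus 3 SD, cut at about 4.8% in these data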;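 note: 0% = DNA dye mix with DMSO and 100% = 100 µM mitoxantrone; hits displace the dye from DNA and so lower well fluorescence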
# DNA CAG DR: counter-screen for rCAG binders: inhibitors of DNA CAG TO-PRO-1 complex; 250 tested, 20% active; shares compounds with rCAG binder; IC50, µM; AID 686960; DNA CAG/GTC duplex TO-PRO-1 dye displacement fluorescence; in the data active = IC50 below about 10 µM
# Starred values were filed as active, the others as inactive; . = no result given.
SMILES,SIAE primary,TCR CD3 inh,PRMT1 FP inh,rCAG binder,ABHD4 inh,rCAG bind conf,dCAG dye counter,others
COc1cccc(CNC(=O)[C@H]2CCCN2C(=O)[C@H]2CCCN2C(=O)c2cccc3ccccc23)c1,2,3,-1,0,-6,.,.,
CC(C)(C)c1ccc(C(=O)Nc2ccc(Cl)cc2)cc1,-1,-8,2,-2,7,.,.,
O=c1cc(CSc2nnnn2-c2ccccc2)nc(Nc2ccc(F)cc2)[nH]1,-12,3,-2,43*,-19,43*,15*,
COc1ccc2ccccc2c1/C=N/NC(=O)c1ccccc1F,-5,-2,2,3,-5,.,.,
CCCCOc1ccc(S(=O)(=O)NC(=O)C2(C)CCN2C(=O)CCc2ccccc2)cc1 (stereo unspecified),10,3,-2,39*,2,32,7.2*,
CCN(c1ccc(OC)cc1)S(=O)(=O)c1nnc(NC(=O)COc2ccccc2)s1,-11,5,-5,66*,-4,54*,19*,
COc1cccc(-c2nc(SCC(=O)Nc3nc(-c4ccccc4)c(C)s3)[nH]c(=O)c2C#N)c1,-54,5,1,70*,-52,92*,76*,
C=CC[C@@H]1NN2C(=O)[C@@H](CCCC)[C@@H]3c4cc5ccccc5cc4C=NN3[C@@H]2c2cc3ccccc3cc21,-8,.,1,9,0,.,.,
CN1C(=O)c2cc(NC(=O)c3ccc(F)cc3)ccc2OC[C@H]2O[C@H](CC(=O)NC3CCC3)CC[C@H]21,7,.,-1,2,-3,.,.,
Brc1cc2c(cc1COc1ccc(-c3nn[nH]n3)cc1)OCO2,-4,6,1,35*,-26,25,6.5*,
C[C@H](NC(=O)CCn1nnc2ccccc2c1=O)C(=O)O,3,11,1,1,2,.,.,
Cc1ccc(S(=O)(=O)N[C@@H](C)CO)cc1,3,10,-1,1,-4,.,.,
CC(=O)Nc1ccc(S(=O)(=O)Nc2nc3ccccc3nc2Nc2cccc(O)c2)cc1,3,2,-4,59*,18,46*,12*,
CCN(CC)C(=O)C(=O)c1cccn1-c1cccc(Cl)c1C#N,-4,-1,0,-4,1,.,.,
CS(=O)(=O)OC12CCCN(C1)/C(=C/c1ccc(Cl)cc1)C2 (stereo unspecified),7,.,0,3,3,.,.,
O=C(O)/C(=C\c1ccccc1Cl)c1ccc(S(=O)(=O)N2CCCCC2)s1,-4,-1,1,51*,8,34,9.4*,
CCOC(=O)N1CCN(S(=O)(=O)c2ccc(C(=O)NNc3nc4c(C)cc(C)cc4s3)cc2)CC1,7,-11,7,69*,16,64*,25*,
Cc1cc(NS(=O)(=O)c2ccc(NC(=O)C(C)Oc3ccc(C(C)C)cc3)cc2)no1 (stereo unspecified),2,-5,7,47*,-21,49*,16*,
CC(N)=Nc1ccc([N+](=O)[O-])cc1,5,-3,2,-4,3,.,.,
Cc1cc(C)nc(SC2CC(=O)N(c3ccc(C)c(C)c3)C2=O)n1 (stereo unspecified),7,1,-1,-5,0,.,.,
COc1cccc(/C=N/Nc2ccc(C(=O)O)cc2)c1O,-4,6,8,2,8,.,.,
C=CCN1C(=O)[C@@H](CC(=O)NCc2ccccc2)[C@]2(C(=O)OCC)CCCCC/C=C/12,5,.,0,5,-1,.,.,
Cc1ccc(CSc2nnc(-c3cccc(S(=O)(=O)N4CCOCC4)c3)n2CC(C)C)cc1,8,1,-1,49*,1,0,0,
